Source: paper PMC5776820 (Proceedings of the National Academy of Sciences of the …, 2017)
Where no end group is shown, it is not given here.

Key:
[1] = test system: NOD mouse type A insulin-reactive CD4 T cells; test: IL-2 secretion; assay type: cell-based; conditions: sample titration, IL-2 after 24 h (Fig. 2A)
In short: (§1)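 Equal numbers of T-cell hybridomas or TCR-transduced avatars and paraformaldehyde-fixed M12.C3.g7 (IAg7) B-lymphoma APCs are cultured overnight with peptide titrations up to 100 μg/mL. Peptides have B:19 C→A and are >95% pure, with an IAg7-binding HEL peptide as negative control. IL-2 is read by HT-2 growth/survival or ELISA. Potency is the log10 shift of parallel third-order polynomial fits versus WT8E9R (=1), averaged over three titrations.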

[2] = test system: NOD mouse type B insulin-reactive CD4 T cells; test: IL-2 secretion; assay type: cell-based; conditions: sample titration, IL-2 after 24 h (Fig. 2A)
In short: as §1

[3] = test system: CD4 T cells of human T1D patients; conditions: HLA-DQ8; ref [14], [15]; cited from earlier work
[4] = test system: IA^g7; conditions: natural R at p9; ref [16]; cited from earlier work

With “8E9E: soluble mutated B:12–22 peptide, p9 R to E, B:19 C changed to A” the “potency relative to WT8E9R” value [1] was “about 100 ×” and the “potency compared with WT8E9R” value [2] was “no better than the WT peptide”.
For “B:11–23 peptide: versions of the B:11–23 peptide (identical between mice and humans) presented by DQ8 (LVEALYLVCGERG; ends and bridges not checked; UniProt P01308 35-47, looked up, fragment)”, the “human T-cell response to peptide bound to DQ8” value [3] is listed as “only when B:22R is mutated to E”.
For “B:22R to E mutated peptide: B:9–23 peptide with B:22R (p9) mutated to E, earlier work”, the “human T-cell response to peptide bound to DQ8” value [3] is listed as “dramatically improved T-cell response”.
In the case of SHLVEALYLVCGERG [B:9–23], the “binding to IA^g7 in R3” value [4] is listed as “greatly interferes with binding”.
